Source: PubChem BioAssay
beta cell repl: induces beta-cell replication in MIN6 cells | proliferation, % at 10 µM | AID 2380 | 0.29% of 330,000 active | MIN6 cells proliferation, ATPlite luminescence, 48 h; cells starved in 0.2% serum; 100% = growth in 10% serum;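 active means compounds whose signal lies at least 3.5 SD above the mean of all wells on their plate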;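 further: 0% = DMSO-treated cells in low-serum medium and 100% = 10% serum control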
ANO1 activ: activates or potentiates the mouse TMEM16A chloride channel; B-score at 10 µM; HEK293 TMEM16A/YFP-H148Q/I152L, iodide quench fluorescence; stronger effect = lower value; 0.3% of 340,000 active; AID 623877; Q8BHY3;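 active means fluorescence-ratio B-score plate-corrected deviation score at least 3 library SD below zero, with starting fluorescence score within 5 deviations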;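 further: channel opened by trigger with iodide after compound preincubation; score built on the fluorescence ratio of max minus min over baseline; more negative score means more quench and so TMEM16A activation or potentiation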
MC4R ag barr: activates human MC4R beta-arrestin recruitment; P32245; U2OS MC4R beta-arrestin complementation, luminescence; percent of melanotan II response, DMSO zero; activation, % at 8.9 µM; 0.98% of 360,000 active; AID 540308;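 active means activation above a per-plate cutoff, the mean activation of sample wells on that plate plus 3 SD, cut at about 8% in these data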
m5-HT2A agonist: mouse HTR2A agonism via beta-arrestin recruitment; 0.66% of 360,000 active; AID 624169; P35363; activation, % at 7.6 µM; CHO-K1 mHTR2A beta-arrestin complementation, luminescence; percent of 30 µM serotonin response;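 active means activation above a run cutoff, the mean activation of all tested compounds plus 3 SD, cut at about 14% in these data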;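 further: 0% = plate median of compound wells and 100% = 30 µM serotonin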
Target sequence (P35363 whole entry, looked up): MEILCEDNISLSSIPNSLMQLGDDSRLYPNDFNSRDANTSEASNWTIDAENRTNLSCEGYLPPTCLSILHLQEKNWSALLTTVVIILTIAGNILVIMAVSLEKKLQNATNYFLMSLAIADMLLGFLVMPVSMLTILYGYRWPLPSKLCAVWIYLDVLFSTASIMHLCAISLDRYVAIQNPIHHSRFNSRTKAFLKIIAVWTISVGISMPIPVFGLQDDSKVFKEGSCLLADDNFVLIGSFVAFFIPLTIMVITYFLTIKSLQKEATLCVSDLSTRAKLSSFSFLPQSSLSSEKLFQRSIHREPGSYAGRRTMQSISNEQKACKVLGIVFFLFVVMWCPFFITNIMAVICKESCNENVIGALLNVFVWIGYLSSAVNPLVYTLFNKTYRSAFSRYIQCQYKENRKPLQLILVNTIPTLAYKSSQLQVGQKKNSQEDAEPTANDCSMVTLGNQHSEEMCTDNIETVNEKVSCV
MC4R antag cAMP: blocks human MC4R cAMP signaling. AID 540295. MC4R-expressing cells, MTII-stimulated cAMP, LANCE TR-FRET. inhibition, % at 6.5 µM. P32245. 0.48% of 360,000 active;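 active means inhibition above its plate's cutoff, the mean of tested wells on that plate plus 3 SD, cut at about 29% in these data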;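 further: 0% = Melanotan II alone and 100% = Melanotan II plus saturating MCL0020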
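Material: U2OS-MC4R stable cell line | Reagent: Melanotan II challenge after compound preincubation | Doses: One concentration, 6.5 µM nominal | Incubation: 30-min compound preincubation, 1-h Melanotan II challenge, 1-h detection, room temperature | Signal: TR-FRET cAMP assay | Replicates: One well per compound, no replicates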
TMEM16A inh: mouse TMEM16A channel inhibition, primary screen | 1.2% of 310,000 active | Q8BHY3 | HEK293 TMEM16A/YFP iodide influx fluorescence, ionomycin | normalized B-score (activity score, 25-100; higher = stronger inhibition) at 10 µM;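 active means ratio plate-corrected score three or more library SD toward inhibition, starting fluorescence score within five deviations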;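 further: score derived from kinetic fluorescence span divided by baseline fluorescence per well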
MOR ag counter: OPRM1 agonism in mouse HTR2A counterscreen; shares compounds with m5-HT2A agonist; U2OS OPRM1 beta-arrestin PathHunter, luminescence; DMSO 0%, DAMGO 9.3 µM 100%; activation, % at 9.3 µM; 5.3% of 2,300 active;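 active means mean activation above the mean of DMSO-only wells plus 3 SD, cut at about 0.5% in these data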
HTR2A ag conf: mouse HTR2A agonism confirmed; CHO-K1 PathHunter beta-arrestin recruitment, luminescence; DMSO 0%, 30 µM serotonin 100%; 19% of 2,300 active; shares compounds with m5-HT2A agonist; activation, % at 7.6 µM; AID 624381;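 active means mean activation across triplicates above the hit threshold derived in the original primary screen, cut at about 15% in these data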
The depositor's hits bear a star; i = inactive; nt = no result given. Only some compounds are listed: those with a hit (about 3.4% of all), similar ones and a draw of the others.

SMILES | beta cell repl | ANO1 activ | MC4R ag barr | m5-HT2A agonist | MC4R antag cAMP | TMEM16A inh | MOR ag counter | HTR2A ag conf
COc1cccc(CNCCc2ccc(F)cc2)c1 | 1 | i | -1 | 8 | 7 | i | nt | nt
CN1C(=O)NC(=O)[C@]2(Cc3ccccc3N3CCN(c4ccccc4)CC32)C1=O (stereo partly specified) | -2 | i | -1 | 17* | -2 | i | 0 | 8
CN1[C@H]2CC[C@@H]1C(C(=O)N1CCOCC1)=C(O)C2 | -2 | i | -1 | -4 | -1 | nt | nt | nt
C/C(=N\NC(=O)c1ccccc1)c1c(O)n(Cc2ccccc2)c(=O)[nH]c1=O | 2 | i | -1 | -1 | 0 | i | nt | nt
CN1C(=O)C(=Cc2ccccc2OCc2ccccc2Cl)C(=O)N(C)C1=O | -2 | i | 0 | -2 | -5 | i | nt | nt
Cc1ccc2nc(N3CCC(C(=O)N4CCC5(CC4)OCCO5)CC3)sc2c1 | -4 | i | -1 | 3 | 9 | i | nt | nt
CC1=C(C)CN2CC(C#N)=C(N)C2C1 (stereo unspecified) | nt | nt | nt | 8 | nt | nt | nt | nt
CN1C[C@H](CO)C=C2c3cccc4[nH]cc(c34)C[C@H]21 | -5 | i | -1 | 30* | -16 | i | 0 | 94*
CN(C)c1ccc(/C=C/C=C/c2sc3ccccc3[n+]2C)cc1 | -6 | i | -2 | -2 | 3 | i | nt | nt
COc1c2c(cc3c1OCO3)CCN(C)C2 | -4 | i | 1 | 18* | 7 | i | -1 | 53*
O=C(O)C1CC2(Cl)C(Cl)=C(Cl)C1(Cl)C2(Cl)Cl (stereo unspecified) | nt | i | -1 | 5 | 7 | nt | nt | nt
CCC(C)N1CCN(C(=O)Cc2ccccc2)CC1 (stereo unspecified) | 0 | i | 2 | 20* | 0 | i | 0 | 4
O=C1NC(=O)[C@]2(Cc3ccccc3N3CCN(c4ccccc4)CC32)C(=O)N1c1ccccc1 (stereo partly specified) | -3 | i | 2 | 7 | 17 | i | nt | nt
C[C@]12CCC3C(CC[C@H]4C[C@@H](O)CC[C@]34C)C1=CC[C@@H]2O (stereo partly specified) | nt | nt | -2 | 1 | 10 | nt | nt | nt
O=C(Cc1ccc(Br)cc1)N1CCN(Cc2ccccc2)CC1 | 0 | i | 0 | 21* | 7 | i | -1 | 4
O=C(Cc1ccccc1)N1CCN(Cc2cccc(Br)c2)CC1 | 2 | i | 1 | 7 | 10 | i | nt | nt
Clc1cccc(N2CCNCC2)c1 | 5 | i | 1 | 25* | 0 | i | -1 | 7
O=C(Nc1ccc2ccccc2c1)N1C[C@H]2C[C@@H](C1)c1cccc(=O)n1C2 | 1 | i | 3 | 1 | 6 | i | nt | nt
C[C@@H]1O[C@@H](O[C@@H]2C=C3CCC4C(CC[C@]5(C)[C@@H](c6ccc(=O)oc6)CC[C@]45O)[C@@]3(C)CC2)[C@H](O)[C@H](O)[C@H]1O (stereo partly specified) | -4 | i | 25* | 16* | 3 | i | 7.7* | 28*
O=C(NCc1cccnc1)C(Cl)(Cl)Cl | -1 | i | -1 | 24* | 7 | i | -1 | -4
O=C1NC(=O)N(c2ccccc2)C(=O)/C1=C/c1coc2ccc(O)cc2c1=O | -1 | i | 0 | 1 | -2 | i | nt | nt
CC(N)Cc1c[nH]c2cc3c(cc12)OCCO3 (stereo unspecified) | -3 | i | 1 | 8 | 0 | i | nt | nt
CC(NS(C)(=O)=O)c1nnc2n1-c1ccc(Br)cc1C(c1ccccc1Cl)=NC2 (stereo unspecified) | 0 | i | 0 | 4 | 8 | i | nt | nt
Cc1[nH]c2ccc(OC(F)(F)F)cc2c1CCNCc1ccc(Cl)cc1 | -7 | i | 5 | -7 | -1 | i | nt | nt
COc1cccc(CCNCc2c(F)cccc2F)c1 | -2 | i | -1 | 21* | -4 | i | -1 | 3
SMILES | beta cell repl | ANO1 activ | MC4R ag barr | m5-HT2A agonist | MC4R antag cAMP | TMEM16A inh | MOR ag counter | HTR2A ag conf
COC(=O)C1=C(c2cc3ccccc3s2)C[C@@H]2CC[C@H]1N2C(=O)NCCNC(C)=O | -2 | i | 1 | 2 | -3 | i | nt | nt
COc1ccc(C(=O)O)cc1OC | nt | i | -1 | 2 | 0 | nt | nt | nt
Fc1ccccc1CNCCc1c[nH]c2ccccc12 | 1 | i | 0 | 19* | 6 | i | 0 | 24*
COP(=O)(OC)C1(Nc2ccc(C)cc2)CCCCC1 | -3 | i | 0 | 15* | 8 | i | -1 | -3
CCCN1CC[C@@H]2c3cc(O)ccc3CC[C@@H]21 | -3 | i | -1 | 17* | 2 | i | 0 | 49*
Clc1ccc2sc(C3CCNCC3)nc2c1 | 2 | i | 0 | 38* | -8 | i | -1 | 15*
COC(=O)C1=C(c2cccc(OC)c2OC)C[C@@H]2CC[C@H]1N2C(=O)NCc1ccco1 | 0 | i | 0 | 2 | 4 | i | nt | nt
O=C1NCN(c2ccccc2)C12CCN(C(CCc1ccccc1)c1nnnn1C1CCCCC1)CC2 (stereo unspecified) | nt | nt | nt | -1 | nt | nt | nt | nt
S=C=Nc1cccc(C2(N3CCCCC3)CCCCC2)c1 | -8 | i | -1 | 24* | 1 | i | nt | 0
CC(Cc1ccccc1)NC(=O)/C=C/c1ccc(Cl)cc1 (stereo unspecified) | -2 | i | -1 | -6 | 2 | i | nt | nt
CNCCc1ccc(O)c(O)c1 | -8 | i | -1 | 28* | -14 | i | 0 | 161*
CCOc1c(Cl)cc(CNCCc2c[nH]c3ccccc23)cc1OC | -5 | i | -1 | 7 | -1 | i | nt | nt
CC(N)Cc1c[nH]c2ccc(Cl)cc12 (stereo unspecified) | -1 | i | -1 | 80* | -1 | i | 0 | 55*
